Data set [1] deals with T1, 3',5'-cyclic-AMP phosphodiesterase 4B (Homo sapiens, UniProt Q07343). The data set can be described thus: Inhibition of PDE4B isolated from human U937 cells using [3H]-cAMP incubated for 30 mins.
Data set [2] concerns the target 3',5'-cyclic-AMP phosphodiesterase 4D (Homo sapiens, UniProt Q08499). The data set can be described thus: Inhibition of PDE4D isolated from human U937 cells using [3H]-cAMP incubated for 30 mins.
Data set [3] relates to PBMC. The data set can be described thus: Inhibition of LPS-induced TNFalpha production in human PBMC pre-incubated for 30 mins before LPS stimulation for 18 hrs by TR-FRET assay. Format: functional, cell-based. In a few lines:
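PBMCs isolated from buffy coats (blood diluted 1:1 saline) and suspended at 5 × 10⁵ cells/mL in RPMI 1640 with 0.5% human serum albumin, pen/strep, 2 mM L-glutamine. 30 min compound pre-incubation, then 18 h LPS stimulation; supernatant TNF-α by TR-FRET (665 nm signal, 620 nm control); IC50 in μM.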

In another data set the test system is Mus musculus. As to the kind of experiment: Inhibition of LPS-induced TNFalpha production in Swiss Albino mouse model of sepsis at 10 mg/kg, po pre-treated 30 mins before LPS challenge and measured 90 mins post LPS injection by ELISA method relative to untreated control. Type of data set: functional. Put shortly:
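Female Swiss albino mice, weight-matched groups (n = 6), fasted 20 h with water; test compound given orally at 10 mg/kg as suspension in 0.5% Tween 80 / 0.25% sodium CMC, controls vehicle only. 30 min later 500 μg E. coli LPS (B4) i.p. in phosphate buffer; retro-orbital bleed at 90 min, serum TNF-α by mouse ELISA.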
(In general: In an ELISA, binding on a coated surface is turned into a signal by an enzyme label.)

Another data set relates to Rattus norvegicus. The data set can be described thus: Inhibition of LPS-induced neutropenia in Sprague-Dawley rat model of asthma assessed as reduction in neutrophils in BAL fluid at 10 mg/kg, po pre-treated 30 mins before LPS challenge and measured 6 hrs after LPS injection relative to untreated control. Conditions: in the assay text read “neutrophilia” for “neutropenia”. Type of data set: functional. In a few lines:
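Male Sprague Dawley rats acclimatized one week, randomized by weight (n = 6). Compound at 10 mg/kg po in 0.25% carboxymethyl cellulose vehicle given 30 min before 40 min exposure to 100 μg/mL E. coli LPS (B4). BAL at 6 h after exposure; total cell count and differential count versus control.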

Data set [4] relates to PBMC. The data set can be described thus: Potency index, ratio of IC50 for rolipram to IC50 for test compound for inhibition of LPS-induced TNFalpha production in human PBMC pre-incubated for 30 mins before LPS stimulation for 18 hrs by TR-FRET assay. Format: functional. A general note: TR-FRET usually uses a lanthanide donor and a delayed reading to cut background.
The next data set has as its target PDE1A (Homo sapiens, UniProt P54750). The data set can be described thus: Inhibition of human PDE1A at 100 uM.
A further data set deals with PDE2A (Homo sapiens, UniProt O00408). As to the kind of experiment: Inhibition of human PDE2A at 100 uM.
Another data set addresses PDE3B (Homo sapiens, UniProt Q13370). The data set can be described thus: Inhibition of human PDE3B at 100 uM.
The target of data set [5] is T1, 3',5'-cyclic-AMP phosphodiesterase 4B. As to the kind of experiment: Inhibition of human PDE4B at 100 uM.
A further data set deals with PDE5A (Homo sapiens, UniProt O76074). The data set can be described thus: Inhibition of human PDE5A at 100 uM.
For the next data set, the target named is PDE6C (Homo sapiens, UniProt P51160). As to the kind of experiment: Inhibition of human PDE6C at 100 uM.
The target in a further data set is PDE7A (Homo sapiens, UniProt Q13946). The data set can be described thus: Inhibition of human PDE7A at 100 uM.
For another data set, the target named is PDE8A (Homo sapiens, UniProt O60658). The data set can be described thus: Inhibition of human PDE8A at 100 uM.
Another data set addresses PDE9A (Homo sapiens, UniProt O76083). As to the kind of experiment: Inhibition of human PDE9A at 100 uM.
The target of the next data set is PDE10A (Homo sapiens, UniProt Q9Y233). The data set can be described thus: Inhibition of human PDE10A at 100 uM.
A further data set has as its target PDE11A (Homo sapiens, UniProt Q9HCR9). The data set can be described thus: Inhibition of human PDE11A at 100 uM.

T1 sequence (Q07343 whole entry): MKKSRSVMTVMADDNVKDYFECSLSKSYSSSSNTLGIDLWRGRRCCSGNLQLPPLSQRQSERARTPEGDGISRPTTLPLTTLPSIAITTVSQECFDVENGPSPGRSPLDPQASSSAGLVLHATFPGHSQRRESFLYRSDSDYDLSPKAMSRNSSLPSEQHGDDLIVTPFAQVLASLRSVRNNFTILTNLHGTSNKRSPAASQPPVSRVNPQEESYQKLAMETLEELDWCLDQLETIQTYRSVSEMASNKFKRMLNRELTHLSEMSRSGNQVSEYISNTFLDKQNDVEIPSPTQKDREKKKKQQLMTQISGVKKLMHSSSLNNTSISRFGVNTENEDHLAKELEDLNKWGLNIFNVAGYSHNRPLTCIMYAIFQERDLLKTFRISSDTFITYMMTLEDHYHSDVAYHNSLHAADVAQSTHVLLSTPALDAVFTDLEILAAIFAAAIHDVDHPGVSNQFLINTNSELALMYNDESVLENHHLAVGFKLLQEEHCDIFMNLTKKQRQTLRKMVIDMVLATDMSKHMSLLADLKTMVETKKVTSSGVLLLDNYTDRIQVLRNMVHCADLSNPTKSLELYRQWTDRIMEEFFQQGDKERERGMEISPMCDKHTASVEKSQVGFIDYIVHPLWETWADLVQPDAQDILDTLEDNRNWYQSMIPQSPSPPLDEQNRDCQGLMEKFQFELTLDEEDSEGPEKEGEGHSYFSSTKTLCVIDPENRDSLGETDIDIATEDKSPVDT
Chain of 3',5'-cyclic-AMP phosphodiesterase 4D (Q08499 whole entry): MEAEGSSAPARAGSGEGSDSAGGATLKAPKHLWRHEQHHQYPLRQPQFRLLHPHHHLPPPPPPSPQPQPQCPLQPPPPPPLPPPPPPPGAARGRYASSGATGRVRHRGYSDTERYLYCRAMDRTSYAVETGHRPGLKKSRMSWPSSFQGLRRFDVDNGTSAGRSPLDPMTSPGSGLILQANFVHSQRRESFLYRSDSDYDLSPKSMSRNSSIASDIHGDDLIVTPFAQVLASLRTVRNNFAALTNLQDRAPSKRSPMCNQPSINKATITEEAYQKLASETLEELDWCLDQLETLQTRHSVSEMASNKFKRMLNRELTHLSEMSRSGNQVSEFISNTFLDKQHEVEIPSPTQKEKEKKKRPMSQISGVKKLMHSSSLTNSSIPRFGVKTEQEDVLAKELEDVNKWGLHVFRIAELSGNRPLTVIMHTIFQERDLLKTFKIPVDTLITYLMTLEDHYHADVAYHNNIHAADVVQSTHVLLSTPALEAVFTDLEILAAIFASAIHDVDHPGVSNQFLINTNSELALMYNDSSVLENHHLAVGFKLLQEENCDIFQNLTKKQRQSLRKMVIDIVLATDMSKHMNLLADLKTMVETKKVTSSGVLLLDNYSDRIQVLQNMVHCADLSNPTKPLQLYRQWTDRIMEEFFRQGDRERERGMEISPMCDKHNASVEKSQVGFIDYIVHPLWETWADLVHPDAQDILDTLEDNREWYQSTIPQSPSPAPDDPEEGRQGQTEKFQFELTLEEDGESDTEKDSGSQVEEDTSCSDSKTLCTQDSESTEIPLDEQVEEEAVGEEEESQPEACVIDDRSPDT
Chain of PDE10A (Q9Y233 whole entry): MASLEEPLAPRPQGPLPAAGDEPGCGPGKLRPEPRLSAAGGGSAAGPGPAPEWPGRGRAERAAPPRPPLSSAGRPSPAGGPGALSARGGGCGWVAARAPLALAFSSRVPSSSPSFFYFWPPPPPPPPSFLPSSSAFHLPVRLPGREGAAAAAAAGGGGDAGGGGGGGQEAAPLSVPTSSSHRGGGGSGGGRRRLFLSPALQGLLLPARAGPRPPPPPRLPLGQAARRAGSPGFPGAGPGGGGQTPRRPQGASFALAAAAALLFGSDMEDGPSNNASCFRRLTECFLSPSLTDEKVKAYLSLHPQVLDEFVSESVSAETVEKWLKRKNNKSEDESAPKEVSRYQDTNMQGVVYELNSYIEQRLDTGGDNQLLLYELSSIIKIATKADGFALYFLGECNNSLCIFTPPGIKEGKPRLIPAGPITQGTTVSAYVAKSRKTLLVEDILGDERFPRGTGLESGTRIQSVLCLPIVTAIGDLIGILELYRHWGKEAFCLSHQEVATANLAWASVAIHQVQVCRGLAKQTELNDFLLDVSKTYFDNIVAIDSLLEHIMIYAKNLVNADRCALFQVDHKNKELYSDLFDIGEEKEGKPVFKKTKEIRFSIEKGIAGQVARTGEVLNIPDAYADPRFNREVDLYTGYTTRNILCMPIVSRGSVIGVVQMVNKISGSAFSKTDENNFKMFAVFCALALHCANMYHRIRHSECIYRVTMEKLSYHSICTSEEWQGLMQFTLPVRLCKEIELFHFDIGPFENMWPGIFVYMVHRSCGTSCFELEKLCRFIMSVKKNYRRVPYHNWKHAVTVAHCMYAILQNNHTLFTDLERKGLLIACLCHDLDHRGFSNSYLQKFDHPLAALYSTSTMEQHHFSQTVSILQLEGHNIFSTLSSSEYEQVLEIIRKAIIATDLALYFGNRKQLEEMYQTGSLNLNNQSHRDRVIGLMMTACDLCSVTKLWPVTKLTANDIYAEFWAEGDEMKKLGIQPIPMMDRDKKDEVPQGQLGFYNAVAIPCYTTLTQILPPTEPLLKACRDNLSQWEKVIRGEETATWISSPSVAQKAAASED
Chain of PDE2A (O00408 whole entry): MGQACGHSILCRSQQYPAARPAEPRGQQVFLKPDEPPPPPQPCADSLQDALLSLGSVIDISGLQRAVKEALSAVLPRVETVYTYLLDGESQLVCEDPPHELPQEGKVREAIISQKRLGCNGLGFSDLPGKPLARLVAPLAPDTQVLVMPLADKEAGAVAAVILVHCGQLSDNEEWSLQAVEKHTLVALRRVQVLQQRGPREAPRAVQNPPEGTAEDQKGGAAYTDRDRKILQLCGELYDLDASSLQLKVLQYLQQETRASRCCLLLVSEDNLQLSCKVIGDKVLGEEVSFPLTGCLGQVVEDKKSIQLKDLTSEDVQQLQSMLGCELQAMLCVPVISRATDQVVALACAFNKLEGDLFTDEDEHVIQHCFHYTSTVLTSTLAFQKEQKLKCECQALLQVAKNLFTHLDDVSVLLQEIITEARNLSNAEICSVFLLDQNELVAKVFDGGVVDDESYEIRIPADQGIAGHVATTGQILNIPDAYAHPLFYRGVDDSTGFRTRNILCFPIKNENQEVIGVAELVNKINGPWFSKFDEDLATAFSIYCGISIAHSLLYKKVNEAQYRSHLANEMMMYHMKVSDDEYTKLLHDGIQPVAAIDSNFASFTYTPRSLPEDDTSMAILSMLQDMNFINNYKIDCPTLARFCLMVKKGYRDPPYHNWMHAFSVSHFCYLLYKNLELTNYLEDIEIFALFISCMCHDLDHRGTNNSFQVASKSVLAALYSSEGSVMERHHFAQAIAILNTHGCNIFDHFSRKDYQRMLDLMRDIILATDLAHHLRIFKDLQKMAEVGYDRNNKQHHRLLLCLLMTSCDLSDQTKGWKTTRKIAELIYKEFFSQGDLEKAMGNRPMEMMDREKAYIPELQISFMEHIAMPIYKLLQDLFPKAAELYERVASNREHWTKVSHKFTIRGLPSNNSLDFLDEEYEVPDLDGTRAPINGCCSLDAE
Chain of PDE8A (O60658 whole entry): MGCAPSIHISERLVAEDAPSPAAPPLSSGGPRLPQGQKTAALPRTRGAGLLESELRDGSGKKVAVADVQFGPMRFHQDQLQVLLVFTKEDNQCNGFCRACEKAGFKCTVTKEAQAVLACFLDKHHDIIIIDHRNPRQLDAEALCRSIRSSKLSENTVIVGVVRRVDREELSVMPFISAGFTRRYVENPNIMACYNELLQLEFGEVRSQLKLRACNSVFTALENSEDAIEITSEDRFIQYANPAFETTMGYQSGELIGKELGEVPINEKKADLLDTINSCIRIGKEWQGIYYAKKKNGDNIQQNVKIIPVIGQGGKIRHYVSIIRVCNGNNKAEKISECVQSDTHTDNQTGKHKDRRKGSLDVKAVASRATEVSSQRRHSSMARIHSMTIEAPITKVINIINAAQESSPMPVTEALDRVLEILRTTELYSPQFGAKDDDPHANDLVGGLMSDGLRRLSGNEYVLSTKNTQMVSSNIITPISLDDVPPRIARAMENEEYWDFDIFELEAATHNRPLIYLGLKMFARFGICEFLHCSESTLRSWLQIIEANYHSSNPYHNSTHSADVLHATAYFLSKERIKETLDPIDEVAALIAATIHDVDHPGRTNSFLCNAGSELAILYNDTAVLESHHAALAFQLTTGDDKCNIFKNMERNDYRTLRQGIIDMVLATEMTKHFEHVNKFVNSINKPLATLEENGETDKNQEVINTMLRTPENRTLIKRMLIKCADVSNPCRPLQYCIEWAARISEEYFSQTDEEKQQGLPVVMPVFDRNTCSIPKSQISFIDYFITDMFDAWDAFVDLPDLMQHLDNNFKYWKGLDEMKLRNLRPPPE
Chain of PDE7A (Q13946 whole entry): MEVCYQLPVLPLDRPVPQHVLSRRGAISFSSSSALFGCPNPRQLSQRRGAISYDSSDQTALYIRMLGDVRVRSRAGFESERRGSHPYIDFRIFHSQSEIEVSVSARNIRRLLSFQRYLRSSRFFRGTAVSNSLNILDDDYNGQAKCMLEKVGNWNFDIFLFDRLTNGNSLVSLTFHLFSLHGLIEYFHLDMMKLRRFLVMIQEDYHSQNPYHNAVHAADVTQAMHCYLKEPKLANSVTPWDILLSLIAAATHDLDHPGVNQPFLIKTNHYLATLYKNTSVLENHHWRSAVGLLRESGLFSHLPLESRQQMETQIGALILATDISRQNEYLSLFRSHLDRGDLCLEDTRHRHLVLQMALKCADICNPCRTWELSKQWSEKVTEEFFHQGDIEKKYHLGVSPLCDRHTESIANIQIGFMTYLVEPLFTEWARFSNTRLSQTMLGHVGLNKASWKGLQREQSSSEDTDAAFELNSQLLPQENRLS

On to `COc1cc2c(cc1O)CN1C(=O)OCC1C2` (configuration not stated), for which the IC50 in data set [1] was more than 100 µM.

The compound `COc1cc2c(cc1OCc1ccccc1)CN1C(=O)OCC1C2` (configuration not stated) registered an IC50 in data set [1] of 8.18 µM.

With `COc1cc2c(cc1OC1CCCC1)C(C)N1C(=O)OCC1C2` (mixture of isomers), the IC50 in data set [1] is 1.35 µM; in data set [2], 12.8 µM; in the data set with PBMC [3], 2.6 µM.

On to `COc1cc2c(cc1OC1CCCC1)C(c1ccccc1)N1C(=O)OCC1C2` (mixture of isomers), for which the IC50 in data set [1] stood at 1.95 µM; in [2], 31.6 µM; with PBMC [3] it was 6.75 µM. The inhibition in vivo at 10 mg/kg with Mus musculus amounted to 40.4%; with Rattus norvegicus it was 28.1%.

As to `CCCCCCC1c2cc(OC3CCCC3)c(OC)cc2CC2COC(=O)N21` (mixture of isomers), the IC50 in data set [1] came out at 2.1 µM; in data set [2], 23.1 µM; in the data set with PBMC [3], 7.98 µM.

`COc1cc2c(cc1OC1CCCC1)C(C1CCCCC1)N1C(=O)OCC1C2` (mixture of isomers): the IC50 turned out to be 2.06 µM in [1], 26.7 µM in data set [2] and 9.05 µM in the data set on PBMC [3].

Consider `CCCCCCOc1cc2c(cc1OC)CC1COC(=O)N1C2` (racemic), for which the half-inhibitory concentration (IC50) in [1] worked out at 6.05 µM.

Regarding `COc1cc2c(cc1OCC1CC1)CN1C(=O)OCC1C2` (racemic), the half-maximal inhibitory concentration (IC50) in data set [1] came to 1.3 µM; in [2], 7.15 µM; with PBMC [3], 9.58 µM.

As for `COc1cc2c(cc1OC1CCCC1)CN1C(=O)OCC1C2` (racemic), the results for the IC50 (in [1]; in [2]; in the data set on PBMC [3]) were 0.6 µM, 5.13 µM and 1.35 µM, respectively. Also, the “Ratio IC50” value in the data set on PBMC [4] is 7. The inhibition at 100 µM amounted to 12% against PDE1A; 3% against PDE2A; 5% against PDE3B; 14% against PDE5A; 8% against PDE6C; 5% against PDE7A. Further, the inhibition at 100 µM amounted to 12% against PDE8A, 2% at PDE9A, 1% on PDE10A and 3% against PDE11A. Also, the inhibition in data set [5] came out at 100%. The inhibition in vivo at 10 mg/kg in the data set with Mus musculus was 48.2%; in the data set with Rattus norvegicus, 42.3%.

In the case of `CCCCCOc1cc2c(cc1OC)CC1COC(=O)N1C2` (racemic), the figures for the IC50 in [1] and in [2] were 4.1 µM and 23.3 µM, respectively.

`COc1cc2c(cc1OC)CN1C(=O)OCC1C2` (racemic) registered a half-inhibitory concentration (IC50) in data set [1] of 52.1 µM.

As for `COc1cc2c(cc1OC1CCCCC1)CN1C(=O)OCC1C2` (racemic), the IC50 in data set [1] came out at 2.62 µM; in data set [2] it was 13.9 µM; with PBMC [3], 8.4 µM.

For the compound `CCCOc1cc2c(cc1OC)CC1COC(=O)N1C2` (racemic), the IC50 in data set [1] was 22.4 µM.

`COc1ccc(C2CNC(=O)C2)cc1OC1CCCC1` (configuration not stated) [ROLIPRAM]: the IC50 in the data set on PBMC [3] was 10.8 µM. For the same compound, the inhibition in vivo at 10 mg/kg worked out at 41% with Mus musculus and 32.3% with Rattus norvegicus.

What is called IC50 is the concentration needed to halve the response being measured. Read a low IC50 as greater potency. A word on the inhibition in vivo: it is the percentage by which the read-out fell short of the control. The term inhibition denotes how much of the control response was suppressed. Read a low inhibition as a weak effect.

The values above are taken from ChEMBL document CHEMBL4043220, “Rational design of conformationally constrained oxazolidinone-fused 1,2,3,4-tetrahydroisoquinoline derivatives as potential PDE4 inhibitors” (Bioorg Med Chem, 2017).
